Measurements from different studies.
Protocols differ between the studies behind these lines.
Read-out: cell growth or viability

Compound	cell line	method	concentration	time	setting	measurement	result
C[C@@H]1CC[C@@H]([C@@](O)(CNCc2ccccc2)COCc2ccc(F)cc2)[C@H](OCc2ccc(F)cc2)C1	A2780	MTT	30 µM	72 h	–	inhibition	98.5%
COc1nc(NCc2cn(-c3ccc(C(=O)Nc4ccc([N+](=O)[O-])cc4)cc3)nn2)nc(OC)n1	Caco-2	MTT	–	72 h	–	IC50	724 nM
O=C1CC[C@@H](COc2ccc(C(=O)C(Cl)Cl)cc2[N+](=O)[O-])N1	NCI-H1650	MTT	2.5 µM	–	–	inhibition	29.8%
C[C@@H]1CC[C@@H]([C@](O)(CNCc2ccc(F)cc2)COCc2ccc(F)cc2)[C@H](OCc2ccc(F)cc2)C1	A2780	MTT	30 µM	72 h	–	inhibition	95.3%
C=CC(=O)NC1CCN(c2ncc3ncnc(Nc4ccc(Oc5ccc6c(c5)ncn6C)c(C)c4)c3n2)CC1	LoVo	–	–	–	–	EC50	11.8 nM
O=C(O)c1cccnc1Nc1cccc(C(F)(F)F)c1	NCI-H28	CCK-8	–	72 h	–	GI50	> 40000 nM
C[C@@H]1CC[C@@H]([C@](O)(CNCc2ccccc2)COCc2ccccc2)[C@H](OCc2ccccc2)C1	A2780	MTT	30 µM	72 h	–	inhibition	91.1%
COc1nc(NCc2cn(-c3ccc(NC(=O)c4ccc(Br)cc4)cc3)nn2)nc(OC)n1	Caco-2	MTT	–	72 h	–	IC50	689 nM
C=CC(=O)c1cccnc1Nc1cc(C(F)(F)F)ccc1OCc1ccccc1	NCI-H28	CCK-8	–	72 h	–	GI50	11200 nM
C=CC(=O)N1CCN(c2nc(=O)n(-c3c(C)ccnc3C(C)C)c3nc(-c4c(O)cccc4F)c(F)cc23)[C@@H](C)C1	NCI-H2122	ATP luminescence	–	–	–	IC50	90.1 nM
O=C(c1ccc(Oc2ccc3cc(Br)ccc3c2Cl)c([N+](=O)[O-])c1)C(Cl)Cl	NCI-H1650	MTT	2.5 µM	–	–	inhibition	97%
C[C@@H]1CC[C@@H]([C@](O)(CNCc2cccc3ccccc23)COCc2ccccc2)[C@H](OCc2ccccc2)C1	A2780	MTT	10 µM	72 h	–	inhibition	90.7%
COc1nc(NCc2cn(-c3ccc(NC(=O)c4ccc(C(F)(F)F)cc4)cc3)nn2)nc(OC)n1	Caco-2	MTT	–	72 h	–	IC50	566 nM
O=C(NO)c1ccc(CNc2nc3cccc(-c4ccc5c(c4)OCO5)n3n2)cc1	HT-29	SRB	–	–	–	GI50	510 nM
COc1ccc(CNC[C@@](C)(O)[C@@H]2CC[C@@H](C)C[C@H]2OCc2ccccc2)cc1	A2780	MTT	10 µM	72 h	–	inhibition	42.9%
O=C(c1ccc(Oc2ccc3c(c2)OCO3)c([N+](=O)[O-])c1)C(Cl)Cl	NCI-H1650	MTT	2.5 µM	–	–	inhibition	84.4%
COc1cccc(CNC[C@@](C)(O)[C@@H]2CC[C@@H](C)C[C@H]2OCc2ccccc2)c1	A2780	MTT	10 µM	72 h	–	inhibition	32.9%
O=C(c1ccccc1)c1ccc(Oc2ccc(C(=O)C(Cl)Cl)cc2[N+](=O)[O-])cc1	NCI-H1650	MTT	2.5 µM	–	–	inhibition	96.5%
C[C@@H]1CC[C@@H]([C@](C)(O)CNCc2ccccc2)[C@H](OCc2ccccc2)C1	A2780	MTT	10 µM	72 h	–	inhibition	91.6%
CC(=O)c1ccc(Oc2ccc(C(=O)C(Cl)Cl)cc2[N+](=O)[O-])cc1	NCI-H1650	MTT	2.5 µM	–	–	inhibition	96.4%
COc1ccccc1CNC[C@@](C)(O)[C@@H]1CC[C@@H](C)C[C@H]1OCc1ccccc1	A2780	MTT	10 µM	72 h	–	inhibition	58.5%
O=C(c1ccc(Oc2ccc(OCc3ccccc3)cc2)c([N+](=O)[O-])c1)C(Cl)Cl	NCI-H1650	MTT	2.5 µM	–	–	inhibition	96.9%
COc1ccc(NC(=O)c2ccc(-n3cc(CNc4nc(OC)nc(OC)n4)nn3)cc2)cc1	Caco-2	MTT	–	72 h	–	IC50	435 nM
COc1cccc2c1C(=O)c1c(O)c3c(c(O)c1C2=O)C[C@@](O)(C(=O)CO)C[C@@H]3O[C@H]1C[C@H](N)[C@H](O)[C@H](C)O1	NCI-H1650	MTT	2.5 µM	–	–	inhibition	95.8%
C=C(F)C(=O)N1CCN(c2nc(OC[C@@H]3CCCN3C)nc3c2CCN(c2cccc4cccc(Cl)c24)C3)C[C@@H]1CC#N	HCC44	ATP luminescence	–	–	–	IC50	> 10000 nM
CC(=O)OCCCOc1ccc(C(=O)C(Cl)Cl)cc1[N+](=O)[O-]	NCI-H1650	MTT	2.5 µM	–	–	inhibition	39.6%
COc1cccc2c1C(=O)c1c(O)c3c(c(O)c1C2=O)C[C@@](O)(C(=O)CO)C[C@@H]3O[C@H]1C[C@H](N)[C@H](O)[C@H](C)O1	Caco-2	MTT	6.25 µg/mL	48 h	serum-free	viability	62.1%
